tolC growth inh: blocks growth of E. coli BW25113 tolC mutant | 65,000 compounds, 2.2% hits | growth inhibition, % at 10 µM (by protocol) | OD615;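 active = growth inhibition at or above a cutoff equal to the mean over every tested compound plus 3 SD, cut at about 60% in these data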;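 also: growth measured after 20 h incubation at 37 °C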
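System: E. coli ΔtolC::kan strain BW25113; Buffer or medium: LB broth supplemented with 50 µg/mL kanamycin; Compound: 10 µM final, single dose; Incubation: bacterial growth with compound for 20 h at 37 °C; Signal: A615 absorbance measurement; Evaluation: growth inhibition in percent.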
PostGolgi yeast: growth inhibition of a yeast mutant, post-Golgi transport screen | post-Golgi transport phenotypic cell assay | inhibition, % at 10 µM | 98,000 compounds, 0.9% hits | AID 739;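 also: yeast cells grown in 1536-well plates; yeast grown about 18 h at 30C before absorbance read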
PostGolgi ctrl: yeast control strain growth, post-Golgi counter-screen; AID 738; efflux-deficient yeast background strain, growth absorbance A615, 16 h; 98,000 compounds, 5% hits; inhibition, % at 10 µM
FAK blocker: inhibitors of human focal adhesion kinase; Q05397; biochemical FAK kinase activity assay; inhibition, %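 (tested at 7 µM)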; 97,000 compounds, 0.84% hits; in the data active = inhibition above about 19%;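 also: 0% = DMSO and 100% = reference compound high control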
Calb biofilm kill: kills Candida albicans biofilms | C. albicans biofilm + clotrimazole, Alamar Blue | inhibition, % at 6 µM | 85,000 compounds, 0.14% hits | AID 834;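 active = inhibition above 20%; inactive = inhibition below 20%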;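 also: preformed 24 hr biofilms exposed to compound for 48 hr; 0% = biofilm without compound and 100% = blank killed by clotrimazole plus chlorhexidine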
Pyk2 oligo antag: Pyk2 (human) oligomerization antagonism; Q14289; z-score (the deposit names both 25 µM and 10 µM); 99,000 compounds, 0.83% hits; Q293 cells, Pyk2 FERM NanoBiT luminescence; hits give low values; AID 1347419;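 active = Z-score of -3 or lower, scaled per plate to the spread of control and sample wells; inactive = z-score above -3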;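 also: negative z-score means lost luminescence so less FERM oligomerization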
* marks the source's active call; other numbers are inactive results; · = not tested or not shown. The list is not random: actives were taken first. Their share in the collection is about 6.9%. Rule as the data show it, unless noted: active = inhibition above about 30%; inactive = the rest.

SMILES	tolC growth inh	PostGolgi yeast	PostGolgi ctrl	FAK blocker	Calb biofilm kill	Pyk2 oligo antag
CCCOc1ccc(C2/C(=C(\O)c3c(C)[nH]c(C(=O)OC)c3C)C(=O)C(=O)N2CCN(C)C)cc1 (centres undefined)	-25	1	32*	-6	7	1
Cc1ccc(N(C(C)C(=O)O)S(=O)(=O)c2cccnc2)cc1 (centres undefined)	-21	2	2	·	24*	·
CCn1c(SC(=O)NC2CCCCC2)nnc1-c1cccs1	-25	22	11	-2	·	1.7
Cc1cc(C)c2nc(C(F)(F)F)c(C#N)c(N)c2c1	·	-1	26	1	3	-0.53
O=C(COC(=O)c1cc(=O)[nH]c2ccccc12)NC(=O)NC1CCCCC1	15	3	30	3	3	-3.7*
COc1ccc(Br)cc1/C=N/NC(=O)c1nc(-c2ccccc2)n2c1CCCCC2	·	20	36*	4	·	-2.2
O=C(/C=C/c1ccc([N+](=O)[O-])cc1)NCC1CCCO1 (centres undefined)	·	4	5	0	·	0.3
CN=C(c1ccco1)n1c(=S)nc(-c2ccco2)n(C)c1=S	-3	0	11	8	7	-0.09
Cc1cccc(OCCCn2c(CCNC(=O)C(C)C)nc3ccccc32)c1	·	·	·	-1	·	1.2
CC(C)CN(CC(C)C)C(=O)CS(=O)(=O)Cc1ccccc1	-1	-7	-2	0	3	0.41
CCS(=O)(=O)N1CCC(C(=O)NCC2CCCO2)CC1 (centres undefined)	-9	2	-2	0	·	0.38
O=C(c1cc(-c2ccccc2)on1)N1CCCC1	-2	-6	13	4	5	-0.57
CCC1(CC)Cc2ccccc2-c2nc(NCCO)[nH]c(=O)c21	·	·	·	2	-1	0.25
Cc1nn(C(=O)c2cccs2)c(C)c1CN1C(=O)c2ccccc2C1=O	-3	-6	2	3	1	1.3
Cc1ccc(CN2C(=O)CCSc3ccc(Cl)cc32)cc1	·	4	46*	-2	·	-1.5
CCOC(=O)c1c(N)sc2c(NC(C)=O)cccc12	-7	0	-2	6	5	0.56
CN(C)c1nc(N)nc(Nc2ccccc2C#N)n1	-4	18	12	1	4	0.56
COC(=O)c1ccc(NC(=O)CN2CCN(c3ccc(Cl)cc3)CC2)cc1	-22	44*	16	·	4	0.03
O=S1(=O)CCN2C(Cc3ccc(SC(F)F)cc3)=CSC2=N1	0	0	-2	-3	2	0.16
O=C(c1ccco1)N1CCN(C(=O)N2c3ccccc3Sc3ccccc32)CC1	11	-3	44*	-2	7	-0.73
O=C(COn1nnc2ccc(C(F)(F)F)cc21)Nc1nnc(-c2ccccc2)o1	100*	0	-1	-1	6	2
Cc1ccc(SC(C)C(=O)Nc2cccc(N(C)S(C)(=O)=O)c2)cc1 (centres undefined)	·	-6	0	0	-3	0.65
Cc1c(Br)c(C(N)=O)nn1C	·	13	4	2	·	0.45
c1ccc(-c2ccc(OCCOCCn3cncn3)cc2)cc1	3	-3	44*	2	1	-1.3
Cc1ccc(Cn2ccc(=O)c(OCc3c(Cl)cccc3Cl)c2C)cc1	·	4	48*	2	2	-1.4
SMILES	tolC growth inh	PostGolgi yeast	PostGolgi ctrl	FAK blocker	Calb biofilm kill	Pyk2 oligo antag
Oc1ccc(N2CCN(C(c3cccnc3)c3nnnn3Cc3ccccc3)CC2)cc1 (centres undefined)	14	13	10	2	8	-0.87
COc1ccc(N(CC(O)Cn2nnc3ccccc32)S(=O)(=O)c2ccc(C)cc2)cc1 (centres undefined)	28	-7	-1	2	7	-0.86
CCOC(=O)C1C(=O)C=C(c2ccc([N+](=O)[O-])cc2)CC1c1ccccc1 (centres undefined)	·	23	38*	1	·	-0.99
CS(=O)c1nc(-c2ccc(Br)cc2)cc(-c2ccccc2)c1C#N (centres undefined)	95*	-1	77*	·	2	-2.7
Cc1noc(C)c1COc1ccc(C(=O)OCC(=O)NC23CC4CC(CC(C4)C2)C3)cc1	·	-6	37*	1	8	0.56
CCOC(=O)Nc1cc(=O)c2ccccc2o1	-7	-6	43*	2	3	0.71
CCOC(=O)N1CCC(c2cc(=O)n3[nH]c(C)c(-c4ccc(F)cc4)c3n2)CC1	99*	3	6	9	4	·
Cc1ccc(-n2c(=O)[nH]cc(C(=O)Nc3ccc4c(c3)OCCO4)c2=O)cc1C	67*	0	5	-4	3	-2.3
CN(C)C(CNC(=O)NC1CCCCC1)c1cccnc1 (centres undefined)	-14	10	2	-2	9	0.53
Cc1ccc(C)n1-n1c(C)nc2sc3c(c2c1=O)CCCCC3	67*	-2	50*	-1	7	0.56
CS(=O)(=O)c1nc(-c2cccs2)cc(C(F)(F)F)n1	11	8	55*	1	13	·
CCC(Oc1ccccc1)C(=O)Nc1cc(C)on1 (centres undefined)	-13	0	6	7	·	·
COc1ccc(/C=N/NC(=O)c2ccoc2C)cc1COc1c(C)cccc1C	·	3	54*	0	·	-2
COc1ccc(/C=N/n2c(SC)nnc(C(C)(C)C)c2=O)cc1OC	·	1	6	3	10	0.37
CC1CCN(c2nc3c(c(=O)n(C)c(=O)n3C)n2CCSc2nc3ccccc3s2)CC1	8	16	36*	-3	0	-1
O=C(c1ccco1)N1CCN(S(=O)(=O)c2ccc3[nH]c(=O)oc3c2)CC1	·	0	-11	-6	3	-0.27
CCOc1ccc(NS(=O)(=O)c2ccc(SC)cc2)cc1	73*	5	12	4	6	-0.91
Cc1onc(-c2ccccc2)c1C(N)=O	2	4	42*	-3	·	0.14
Cn1ncc(C#N)c1NC(=O)c1cc(-c2ccccc2Cl)on1	·	-5	30*	-3	4	-0.78
CNC(=S)N1N=C(c2ccc(Br)cc2)CC1c1ccc(Br)cc1 (centres undefined)	·	-11	33*	-1	·	-0.11
C=CCN(CC=C)CC(O)Cn1c2ccccc2c2ccccc21 (centres undefined)	12	-1	10	2	·	-0.22
CCn1c(=O)c(C(=O)Nn2c(C)nc3ccccc3c2=O)c(O)c2ccccc21	91*	6	21	·	-2	-1.2
Nc1c(C(=O)c2ccc(Br)s2)oc2ccccc12	4	2	37*	7	4	-0.59
COc1ccccc1NC(=O)N(Cc1ccco1)Cc1cc2ccc(C)c(C)c2[nH]c1=O	60	11	41*	-1	6	0.83
CC1=C(C(=O)Nc2ccccc2C)C2(CCCC2)C(C(N)=O)C(=O)N1 (centres undefined)	-5	8	6	-1	5	2.7
CCCCNC(=O)c1nc2ncc(Br)cn2n1	-5	6	0	1	4	0.05
COc1ccc(CCNc2c([N+](=O)[O-])c(=O)oc3ccccc23)cc1OC	·	17	22	0	·	0.5
Cc1cc(S(=O)(=O)Nc2ccc(N(C)C)cc2)c(C)s1	·	20	48*	1	4	-0.78
